# According to ChEMBL document CHEMBL1152560, “Substituted 2-arylbenzothiazoles as kinase inhibitors: hit-to-lead optimization” (Bioorg Med Chem, 2009):
# What was measured:
# [1] = biological target: Ribosomal protein S6 kinase alpha-5 (Homo sapiens) (UniProt O75582); assay: Residual activity of RPS6KA5 at 1 uM by microplate scintillation counting
# [2] = biological target: T1, Ephrin type-B receptor 1 (Homo sapiens) (UniProt P54762); assay: Residual activity of EPHB1 at 1 uM by microplate scintillation counting
# T1 sequence (whole entry): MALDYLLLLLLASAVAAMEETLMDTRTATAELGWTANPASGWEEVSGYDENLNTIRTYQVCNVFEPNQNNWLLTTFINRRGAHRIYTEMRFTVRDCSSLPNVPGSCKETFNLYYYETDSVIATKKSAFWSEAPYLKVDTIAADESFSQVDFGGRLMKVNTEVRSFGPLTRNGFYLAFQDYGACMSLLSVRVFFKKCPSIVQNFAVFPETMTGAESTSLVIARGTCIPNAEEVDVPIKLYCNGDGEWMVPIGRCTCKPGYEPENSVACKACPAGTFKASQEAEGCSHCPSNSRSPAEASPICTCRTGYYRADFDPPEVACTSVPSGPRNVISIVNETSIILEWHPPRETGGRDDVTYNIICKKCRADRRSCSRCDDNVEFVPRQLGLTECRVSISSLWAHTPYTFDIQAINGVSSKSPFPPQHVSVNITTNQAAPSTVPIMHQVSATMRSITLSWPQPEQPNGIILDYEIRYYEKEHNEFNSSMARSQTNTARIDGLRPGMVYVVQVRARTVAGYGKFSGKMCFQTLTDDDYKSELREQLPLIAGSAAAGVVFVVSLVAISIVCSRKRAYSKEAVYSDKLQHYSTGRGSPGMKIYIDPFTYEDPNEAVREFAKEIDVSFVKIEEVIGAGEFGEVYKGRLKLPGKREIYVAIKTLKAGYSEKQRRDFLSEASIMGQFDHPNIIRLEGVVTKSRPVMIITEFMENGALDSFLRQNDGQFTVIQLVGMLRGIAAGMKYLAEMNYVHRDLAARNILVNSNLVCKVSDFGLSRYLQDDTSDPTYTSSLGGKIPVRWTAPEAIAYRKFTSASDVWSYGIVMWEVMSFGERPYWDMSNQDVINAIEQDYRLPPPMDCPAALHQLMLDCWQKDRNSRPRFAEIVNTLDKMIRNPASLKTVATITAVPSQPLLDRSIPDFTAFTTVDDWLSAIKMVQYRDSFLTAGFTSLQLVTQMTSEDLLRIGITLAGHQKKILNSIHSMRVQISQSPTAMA
# [3] = biological target: T2, Discoidin domain-containing receptor 2 (Homo sapiens) (UniProt Q16832); assay: Residual activity of DDR2 at 10 uM by microplate scintillation counting
# T2 sequence (whole entry): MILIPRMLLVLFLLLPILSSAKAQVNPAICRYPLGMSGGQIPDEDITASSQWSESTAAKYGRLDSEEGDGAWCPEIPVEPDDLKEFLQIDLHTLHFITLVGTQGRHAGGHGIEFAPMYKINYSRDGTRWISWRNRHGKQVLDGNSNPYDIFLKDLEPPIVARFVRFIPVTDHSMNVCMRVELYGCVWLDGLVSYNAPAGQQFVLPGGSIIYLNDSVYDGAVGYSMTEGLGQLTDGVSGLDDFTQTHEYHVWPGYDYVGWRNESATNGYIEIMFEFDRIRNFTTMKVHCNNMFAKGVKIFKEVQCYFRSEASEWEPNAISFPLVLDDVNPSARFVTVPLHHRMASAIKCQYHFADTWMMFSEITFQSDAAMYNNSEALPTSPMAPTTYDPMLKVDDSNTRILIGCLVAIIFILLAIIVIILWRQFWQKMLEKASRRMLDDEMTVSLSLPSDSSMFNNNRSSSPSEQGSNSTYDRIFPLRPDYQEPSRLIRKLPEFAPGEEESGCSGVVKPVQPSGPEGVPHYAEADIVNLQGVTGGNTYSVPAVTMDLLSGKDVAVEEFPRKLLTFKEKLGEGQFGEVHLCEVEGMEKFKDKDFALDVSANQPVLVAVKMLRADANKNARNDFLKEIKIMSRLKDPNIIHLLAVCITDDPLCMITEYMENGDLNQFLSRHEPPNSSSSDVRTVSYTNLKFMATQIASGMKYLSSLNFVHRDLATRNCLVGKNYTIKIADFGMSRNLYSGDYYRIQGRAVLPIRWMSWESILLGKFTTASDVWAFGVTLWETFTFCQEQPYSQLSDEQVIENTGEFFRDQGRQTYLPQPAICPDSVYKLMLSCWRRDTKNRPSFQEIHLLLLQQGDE
# [4] = biological target: T3, Aurora kinase A (Homo sapiens) (UniProt O14965); assay: Residual activity of Aurora-A at 10 uM by microplate scintillation counting
# T3 sequence (whole entry): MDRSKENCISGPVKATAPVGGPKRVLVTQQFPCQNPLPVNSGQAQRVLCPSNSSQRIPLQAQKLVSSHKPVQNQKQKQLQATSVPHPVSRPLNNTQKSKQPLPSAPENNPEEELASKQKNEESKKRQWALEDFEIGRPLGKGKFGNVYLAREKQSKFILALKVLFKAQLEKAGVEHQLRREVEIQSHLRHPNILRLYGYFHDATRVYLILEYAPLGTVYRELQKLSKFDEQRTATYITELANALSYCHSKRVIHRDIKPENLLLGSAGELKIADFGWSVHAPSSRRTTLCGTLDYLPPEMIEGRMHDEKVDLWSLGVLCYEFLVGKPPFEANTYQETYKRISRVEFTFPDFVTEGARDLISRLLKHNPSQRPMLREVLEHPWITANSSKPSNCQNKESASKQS
# [5] = biological target: Cyclin-dependent kinase 1/cyclin B1 (Homo sapiens) (UniProt P06493+P14635); assay: Residual activity of CDK1/CyclinB1 at 1 uM by microplate scintillation counting; assay type: protein-complex assay
# Sequence of Cyclin-dependent kinase 1/cyclin B1 (Homo sapiens) (P06493 whole entry, looked up): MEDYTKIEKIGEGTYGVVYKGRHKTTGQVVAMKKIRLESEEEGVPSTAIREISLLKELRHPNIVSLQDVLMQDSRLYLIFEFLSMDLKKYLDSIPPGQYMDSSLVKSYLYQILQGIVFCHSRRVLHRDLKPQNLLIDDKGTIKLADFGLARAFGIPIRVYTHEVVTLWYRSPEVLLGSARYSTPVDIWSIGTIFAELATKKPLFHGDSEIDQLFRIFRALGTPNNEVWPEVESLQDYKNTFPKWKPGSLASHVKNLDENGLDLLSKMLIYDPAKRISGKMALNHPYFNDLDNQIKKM
# Sequence of Cyclin-dependent kinase 1/cyclin B1 (Homo sapiens) (P14635 whole entry, looked up): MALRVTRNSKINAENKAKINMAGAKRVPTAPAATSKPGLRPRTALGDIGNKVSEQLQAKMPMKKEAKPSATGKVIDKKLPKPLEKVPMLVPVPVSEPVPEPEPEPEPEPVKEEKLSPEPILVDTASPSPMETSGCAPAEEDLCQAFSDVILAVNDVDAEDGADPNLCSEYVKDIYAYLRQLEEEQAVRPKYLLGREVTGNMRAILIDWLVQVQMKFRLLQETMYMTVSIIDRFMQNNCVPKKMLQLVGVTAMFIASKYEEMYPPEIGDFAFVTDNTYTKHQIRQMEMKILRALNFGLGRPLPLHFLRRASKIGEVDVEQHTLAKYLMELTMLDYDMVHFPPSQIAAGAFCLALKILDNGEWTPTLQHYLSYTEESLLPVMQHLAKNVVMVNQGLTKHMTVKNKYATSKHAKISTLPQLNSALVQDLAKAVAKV
# [6] = biological target: T4, Lymphokine-activated killer T-cell-originated protein kinase (Homo sapiens) (UniProt Q96KB5); assay: Residual activity of PBK at 0.1 uM by microplate scintillation counting
# T4 sequence (whole entry): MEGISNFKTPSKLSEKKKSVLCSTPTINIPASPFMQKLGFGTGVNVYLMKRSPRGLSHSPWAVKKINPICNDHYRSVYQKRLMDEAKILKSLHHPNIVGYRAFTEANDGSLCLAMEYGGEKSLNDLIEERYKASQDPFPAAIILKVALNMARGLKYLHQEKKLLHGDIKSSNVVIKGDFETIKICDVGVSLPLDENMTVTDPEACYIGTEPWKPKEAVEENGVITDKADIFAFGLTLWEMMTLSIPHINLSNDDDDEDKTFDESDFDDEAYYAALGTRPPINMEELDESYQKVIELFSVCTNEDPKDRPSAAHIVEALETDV
# Aurora kinase B = Aurora kinase B (Homo sapiens, UniProt Q96GD4); assay: Inhibition of Aurora-B by microplate scintillation counting
# Sequence of Aurora kinase B (Q96GD4 whole entry): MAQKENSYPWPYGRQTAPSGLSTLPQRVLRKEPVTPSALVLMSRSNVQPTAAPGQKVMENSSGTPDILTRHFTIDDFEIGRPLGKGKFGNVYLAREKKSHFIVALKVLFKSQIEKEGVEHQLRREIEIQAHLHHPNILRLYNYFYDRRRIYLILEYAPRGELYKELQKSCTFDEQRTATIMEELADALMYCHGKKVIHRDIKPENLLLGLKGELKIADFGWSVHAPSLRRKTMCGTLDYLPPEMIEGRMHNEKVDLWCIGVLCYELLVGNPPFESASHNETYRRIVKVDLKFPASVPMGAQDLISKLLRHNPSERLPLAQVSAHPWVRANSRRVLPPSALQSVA
# Method in brief: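 Substrates: tetra(LRRWSLG) for Aurora A/B; poly(Ala,Glu,Lys,Tyr)6:2:5:1 for PDGFRβ; poly(Glu,Tyr)4:1 for TIE2 and VEGFR2. Stopped with 2% H3PO4.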
# Sequence of Ribosomal protein S6 kinase alpha-5 (Homo sapiens) (O75582 whole entry, looked up): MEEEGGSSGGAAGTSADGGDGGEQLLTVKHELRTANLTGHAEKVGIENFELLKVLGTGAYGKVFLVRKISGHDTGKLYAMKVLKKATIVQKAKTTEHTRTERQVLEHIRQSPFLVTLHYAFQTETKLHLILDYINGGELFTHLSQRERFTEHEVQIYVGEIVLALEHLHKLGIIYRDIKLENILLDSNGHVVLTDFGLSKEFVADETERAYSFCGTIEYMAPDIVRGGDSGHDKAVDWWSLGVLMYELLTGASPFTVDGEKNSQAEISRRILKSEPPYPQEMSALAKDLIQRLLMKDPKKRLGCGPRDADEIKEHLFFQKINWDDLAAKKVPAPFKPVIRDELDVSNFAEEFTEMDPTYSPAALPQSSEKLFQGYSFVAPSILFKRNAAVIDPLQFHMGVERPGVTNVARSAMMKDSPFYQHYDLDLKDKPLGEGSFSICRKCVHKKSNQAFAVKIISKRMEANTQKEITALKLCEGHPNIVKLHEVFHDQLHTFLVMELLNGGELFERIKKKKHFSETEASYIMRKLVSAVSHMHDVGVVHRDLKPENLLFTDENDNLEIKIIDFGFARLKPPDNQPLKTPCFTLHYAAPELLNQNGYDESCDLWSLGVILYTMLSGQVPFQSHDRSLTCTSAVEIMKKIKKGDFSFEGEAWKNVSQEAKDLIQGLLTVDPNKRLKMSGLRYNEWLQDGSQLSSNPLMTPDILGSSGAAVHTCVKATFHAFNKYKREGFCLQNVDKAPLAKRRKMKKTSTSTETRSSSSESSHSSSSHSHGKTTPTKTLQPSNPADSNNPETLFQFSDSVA
residual activity [1] [%],residual activity [2] [%],residual activity [3] [%],residual activity [4] [%],residual activity [5] [%],IC50 (Aurora kinase B) [nM],SMILES,residual activity [6] [%]
87,102,42,4,81,162,COc1cc2c(Oc3ccc(-c4nc5ccccc5s4)cc3)ncnc2cc1OCCCN1CCCC1,110
81,124,25,5,89,63,COc1cc2c(Oc3ccc(-c4nc5ccccc5s4)cc3)ncnc2cc1OCCCN1CCN(C)CC1,96
71,134,30,4,99,130,COc1cc2c(Oc3ccc(-c4nc5ccccc5s4)cc3F)ncnc2cc1OCCCN1CCN(C)CC1,91
